Data: PMC8268672 (Bioorganic Chemistry, 2021)
Converted amounts (≈) assume the structure as drawn. Like-named read-outs stand apart in the source and are kept apart here.

Experiments:
[1] = test system: Cryptococcus neoformans (ATCC 9011); experiment: MIC, broth microdilution; assay type: cell-based; conditions: ATCC9011, read-out: Minimum inhibitory concentration (MIC), CN
Summary of the method: (§1)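 Antifungal MICs by CLSI broth microdilution in Sabouraud liquid medium. Test compounds and standard drugs are serially diluted two-fold from 512 to 0.25. The fungal broth culture is grown 24 h at 35 °C to a 0.5 McFarland turbidity, then adjusted with sterile solution to the final inoculum.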

[2] = test system: Klebsiella aerogenes (NCIM-2098); experiment: Agar disk diffusion, inhibition zone; assay type: cell-based; conditions: 100 µg/8 mm disc, triplicate, mean ± SD
[3] = test system: Aspergillus fumigatus (NCIM 2081); experiment: Agar disk diffusion, inhibition zone; assay type: cell-based; conditions: 100 µg/8 mm disc, triplicate, mean ± SD
[4] = test system: Escherichia coli (ATCC 8739); experiment: MIC, broth microdilution; assay type: cell-based; conditions: ATCC8739, read-out: Minimum inhibitory concentration (MIC), EC
Summary of the method: (§2)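 Broth microdilution per CLSI in Mueller-Hinton broth, using two-fold serial dilutions of test compound and reference drugs from 512 to 0.25. Bacterial broth cultures were grown 2-6 h to 0.5 McFarland turbidity, then diluted with sterile solution to the final inoculum. MIC is reported in µg/mL.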

[5] = test system: Escherichia coli (ATCC 8739); experiment: Agar disk diffusion, inhibition zone; assay type: cell-based; conditions: 100 µg/8 mm disc, triplicate, mean ± SD
Summary of the method: (§3)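 Agar disk diffusion on Mueller-Hinton agar plates seeded with a standard bacterial suspension. Test compound stock in DMSO, diluted with distilled water; 8 mm sterile filter-paper discs soaked in the solution. Ampicillin was the reference. Plates incubated at 35 °C for 24 h, in triplicate. Read-out is the average inhibition-zone diameter (mm) around each disc.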

[6] = test system: Salmonella typhimurium (NCIM-2501); experiment: Agar disk diffusion, inhibition zone; assay type: cell-based; conditions: 100 µg/8 mm disc, triplicate, mean ± SD
[7] = test system: Lactobacillus casei (NCIM-2651); experiment: Agar disk diffusion, inhibition zone; assay type: cell-based; conditions: 100 µg/8 mm disc, triplicate, mean ± SD
[8] = test system: Bacillus cereus (NCIM-2458); experiment: MIC, broth microdilution; assay type: cell-based; conditions: NCIM2458, read-out: Minimum inhibitory concentration (MIC), BC
Summary of the method: as §2

[9] = test system: Aspergillus niger (NCIM 2191); experiment: MIC, broth microdilution; assay type: cell-based; conditions: NCIM2191, read-out: Minimum inhibitory concentration (MIC), AN
Summary of the method: as §1

[10] = test system: Streptococcus pneumonia (ATCC 49619); experiment: Agar disk diffusion, inhibition zone; assay type: cell-based; conditions: 100 µg/8 mm disc, triplicate, mean ± SD
[11] = test system: Bacillus cereus (NCIM-2458); experiment: Agar disk diffusion, inhibition zone; assay type: cell-based; conditions: 100 µg/8 mm disc, triplicate, mean ± SD
[12] = test system: Klebsiella aerogenes (NCIM-2098); experiment: MIC, broth microdilution; assay type: cell-based; conditions: NCIM2098, read-out: Minimum inhibitory concentration (MIC), KA
Summary of the method: (§4)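 Antibacterial MICs by CLSI broth microdilution in Mueller-Hinton broth. Test compounds and standard drugs are serially diluted two-fold from 512 to 0.25. The bacterial broth culture is grown 2-6 h to a 0.5 McFarland turbidity, then adjusted with sterile solution to the final inoculum.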

[13] = test system: Staphylococcus aureus (ATCC 29213); experiment: MIC, broth microdilution; assay type: cell-based; conditions: ATCC29213, read-out: Minimum inhibitory concentration (MIC), SA
Summary of the method: as §4

[14] = test system: Staphylococcus aureus (ATCC 29213); experiment: Agar disk diffusion, inhibition zone; assay type: cell-based; conditions: 100 µg/8 mm disc, triplicate, mean ± SD
Summary of the method: as §3

[15] = test system: Aspergillus fumigatus (NCIM 2081); experiment: MIC, broth microdilution; assay type: cell-based; conditions: NCIM2081, read-out: Minimum inhibitory concentration (MIC), AF
Summary of the method: as §1

[16] = test system: Pseudomonas aeruginosa (MCCB 0035); experiment: MIC, broth microdilution; assay type: cell-based; conditions: read-out: Minimum inhibitory concentration (MIC), PA
Summary of the method: as §2

[17] = test system: Cryptococcus neoformans (ATCC 9011); experiment: Agar disk diffusion, inhibition zone; assay type: cell-based; conditions: 100 µg/8 mm disc, triplicate, mean ± SD
[18] = test system: Candida albicans (NCIM 2087); experiment: MIC, broth microdilution; assay type: cell-based; conditions: NCIM2087, read-out: Minimum inhibitory concentration (MIC), CA
Summary of the method: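 CLSI broth microdilution in Sabouraud liquid medium, with test compound two-fold serially diluted from 512 to 0.25. Fungal broth culture grown 24 h at 35 °C to 0.5 McFarland turbidity, then adjusted with sterile solution to a final […] inoculum. MIC expressed in µg/mL.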

[19] = test system: Candida albicans (NCIM 2087); experiment: Agar disk diffusion, inhibition zone; assay type: cell-based; conditions: 100 µg/8 mm disc, triplicate, mean ± SD
[20] = test system: Aspergillus niger (NCIM 2191); experiment: Agar disk diffusion, inhibition zone; assay type: cell-based; conditions: 100 µg/8 mm disc, triplicate, mean ± SD
Summary of the method: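 For the fungal strain, discs soaked in test compound solution (DMSO stock diluted with distilled water) sat on seeded Mueller-Hinton agar. Clotrimazole was the reference. Incubation ran 48 h at 35 °C, in triplicate. Zone of growth inhibition recorded in mm as the mean diameter around each disc.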

[21] = test system: Pseudomonas aeruginosa (MCCB 0035); experiment: Agar disk diffusion, inhibition zone; assay type: cell-based; conditions: 100 µg/8 mm disc, triplicate, mean ± SD
Vaccinia virus = experiment: microbe, parasite or virus in culture; assay type: cell-based; conditions: Orthopoxvirus vaccinia, HEL, read-out: Antiviral EC50, Vaccinia virus
Adeno virus-2 = experiment: CPE reduction assay in HEL cells; assay type: cell-based; conditions: read-out: Antiviral EC50, Adeno virus-2
[22] = test system: Madin Darby canine kidney (MDCK) cells; conditions: dog
MT4 cells = conditions: MT4 cell cultures; colorimetric MTT cell viability assay
Sindbis virus = experiment: CPE reduction assay in Vero cells; assay type: cell-based; conditions: read-out: Antiviral EC50, Sindbis virus
Reovirus-1 = experiment: CPE reduction assay in Vero cells; assay type: cell-based; conditions: read-out: Antiviral EC50, Reovirus-1
Para-influenza-3 virus = experiment: CPE reduction assay in Vero cells; assay type: cell-based, Parainfluenza-3 virus; conditions: read-out: Antiviral EC50, Para-influenza-3 virus
Punta Toro virus = experiment: CPE reduction assay in Vero cells; assay type: cell-based; conditions: read-out: Antiviral EC50, Punta Toro virus
Coxsackie virus B4 = experiment: CPE reduction assay in Vero cells; assay type: cell-based; conditions: Enterovirus B, read-out: Antiviral EC50, Coxsackie virus B4
Yellow Fever virus = experiment: microbe, parasite or virus in culture; assay type: cell-based; conditions: read-out: Antiviral EC50, Yellow Fever virus
Human Coronavirus (229E) = experiment: CPE reduction assay in HEL cells; assay type: cell-based; conditions: read-out: Antiviral EC50, Human Coronavirus (229E)
[23] = Vero cell cultures, microscopically detectable alteration of normal cell morphology

Compound: Cc1ccc(S(=O)(=O)N2C(=O)CSC2c2cccc(C)c2)cc1 (centres unmarked) [5s, 2-(3-Methylphenyl)-3-[(4-methylphenyl)sulfonyl]-1,3-thiazolidin-4-one]
- MIC [1]: 128 µg/mL (≈ 368 µM)
- Diameter of growth inhibition zone, KA [2]: 08 ± 1.3 mm
- Diameter of growth inhibition zone, AF [3]: 9.2 ± 1.5 mm
- MIC [4]: 16 µg/mL (≈ 46 µM)
- Diameter of growth inhibition zone, EC [5]: 17 ± 1.5 mm
- Diameter of growth inhibition zone, ST [6]: 10 ± 0.4 mm
- Diameter of growth inhibition zone, LC [7]: 10 ± 0.6 mm
- MIC [8]: 64 µg/mL (≈ 184 µM)
- MIC [9]: 128 µg/mL (≈ 368 µM)
- Diameter of growth inhibition zone, SP [10]: 08 ± 0.4 mm
- Diameter of growth inhibition zone, BC [11]: 10 ± 0.2 mm
- MIC [12]: 128 µg/mL (≈ 368 µM)
- MIC [13]: 128 µg/mL (≈ 368 µM)
- Diameter of growth inhibition zone, SA [14]: 13 ± 1.5 mm
- MIC [15]: 64 µg/mL (≈ 184 µM)
- MIC [16]: 64 µg/mL (≈ 184 µM)
- Diameter of growth inhibition zone, CN [17]: 9 ± 0.5 mm
- MIC [18]: 64 µg/mL (≈ 184 µM)
- Diameter of growth inhibition zone, CA [19]: 10 ± 1.1 mm
- Diameter of growth inhibition zone, AN [20]: 9.6 ± 0.63 mm
- Diameter of growth inhibition zone, PA [21]: 15 ± 0.32 mm

Compound: Cc1ccc(C2SCC(=O)N2S(=O)(=O)c2ccc(C)cc2)cc1 (centres unmarked) [5t, 2-(4-Methylphenyl)-3-[(4-methylphenyl)sulfonyl]-1,3-thiazolidin-4-one]
- MIC [1]: > 256 µg/mL
- Diameter of growth inhibition zone, KA [2]: 07 ± 0.6 mm
- Diameter of growth inhibition zone, AF [3]: 09 ± 1.5 mm
- MIC [4]: 64 µg/mL (≈ 184 µM)
- Diameter of growth inhibition zone, EC [5]: 12 ± 1.2 mm
- Diameter of growth inhibition zone, ST [6]: 07 ± 0.7 mm
- Diameter of growth inhibition zone, LC [7]: 08 ± 0.5 mm
- MIC [8]: > 256 µg/mL
- MIC [9]: 128 µg/mL (≈ 368 µM)
- Diameter of growth inhibition zone, SP [10]: 07 ± 0.7 mm
- Diameter of growth inhibition zone, BC [11]: 07 ± 0.84 mm
- MIC [12]: > 256 µg/mL
- MIC [13]: 64 µg/mL (≈ 184 µM)
- Diameter of growth inhibition zone, SA [14]: 12 ± 1.9 mm
- MIC [15]: 64 µg/mL (≈ 184 µM)
- MIC [16]: 128 µg/mL (≈ 368 µM)
- Diameter of growth inhibition zone, CN [17]: 10 ± 0.9 mm
- MIC [18]: 128 µg/mL (≈ 368 µM)
- Diameter of growth inhibition zone, CA [19]: 9.8 ± 0.23 mm
- Diameter of growth inhibition zone, AN [20]: 9.5 ± 0.9 mm
- Diameter of growth inhibition zone, PA [21]: 11 ± 0.65 mm

Compound: Nc1nc2c(ncn2COCCO)c(=O)[nH]1 [Acyclovir, reference compound]
- EC50 (Vaccinia virus): > 250 µM

Compound: Cc1cn([C@H]2C[C@H](F)[C@@H](CO)O2)c(=O)[nH]c1=O [Alovudine, reference compound]
- EC50 (Adeno virus-2): 1.4 µM

Compound: NC12CC3CC(CC(C3)C1)C2 [Amantadine, reference compound]
- Cytotoxicity, Minimum cytotoxic conc. [22]: >100 µM

Compound: Cc1cn([C@H]2C[C@H](N=[N+]=[N-])[C@@H](CO)O2)c(=O)[nH]c1=O [Azidothymidine, reference compound]
- Minimum cytotoxic conc. (MT4 cells): >2 µM

Compound: O=c1[nH]cnc2c1ncn2[C@H]1CC[C@@H](CO)O1 [Didanosine, reference compound]
- Minimum cytotoxic conc. (MT4 cells): >50 µM

Compound: Nc1nc(O)c2ncn(COC(CO)CO)c2n1 [Ganciclovir, reference compound]
- EC50 (Vaccinia virus): > 100 µM

Compound: Nc1ccn([C@@H]2CS[C@H](CO)O2)c(=O)n1 [Lamivudine, reference compound]
- Minimum cytotoxic conc. (MT4 cells): >20 µM

Compound: COc1c(C)c2c(c(O)c1C/C=C(\C)CCC(=O)O)C(=O)OC2 [Mycophenolic acid, mycophenolic acid, reference compound]
- EC50 (Sindbis virus): 11.7 µM
- Minimum cytotoxic conc. (Vero cells; [23]): >100 µM
- EC50 (Reovirus-1): 0.4 µM
- EC50 (Para-influenza-3 virus; Vero): 0.4 µM
- EC50 (Punta Toro virus): 1.4 µM
- EC50 (Coxsackie virus B4): > 100 µM
- EC50 (Yellow Fever virus; Yellow fever virus, Vero): 0.8 µM

Compound: Cc1ccnc2c1NC(=O)c1cccnc1N2C1CC1 [Nevirapine, reference compound]
- Minimum cytotoxic conc. (MT4 cells): >4 µM

Compound: NC(=O)c1ncn([C@@H]2O[C@H](CO)[C@@H](O)[C@H]2O)n1 [Ribavirin, reference compound]
- EC50 (Sindbis virus): > 250 µM
- Minimum cytotoxic conc. (Vero cells; [23]): >250 µM
- Cytotoxicity, Minimum cytotoxic conc. [22]: ≥100 µM
- EC50 (Reovirus-1): > 250 µM
- EC50 (Para-influenza-3 virus; Vero): 112 µM
- EC50 (Coxsackie virus B4): > 250 µM
- EC50 (Human Coronavirus (229E)): > 250 µM
- EC50 (Yellow Fever virus; Yellow fever virus, Vero): > 250 µM

Compound: CC(N)C12CC3CC(CC(C3)C1)C2 (centres unmarked) [Rimantadine, reference compound]
- Cytotoxicity, Minimum cytotoxic conc. [22]: >200 µM

Compound: Nc1ccn([C@H]2CC[C@@H](CO)O2)c(=O)n1 [Zalcitabine, reference compound]
- EC50 (Adeno virus-2): 50 µM

Compound: CC(=O)N[C@H]1[C@H]([C@H](O)[C@H](O)CO)OC(C(=O)O)=C[C@@H]1N=C(N)N [Zanamivir, reference compound]
- Cytotoxicity, Minimum cytotoxic conc. [22]: >100 µM

Compound: dextran sulfate [DS-10.000, reference compound]
- Minimum cytotoxic conc. (Vero cells): >100 µM
- EC50 (Para-influenza-3 virus): > 100 µM
- EC50 (Yellow Fever virus): 0.8 µM
